Measurements: ChEMBL document CHEMBL1121439, “Accumulation of drugs by guinea pig isolated atria. Quantitative correlations” (J Med Chem, 1980)

Key:
[1] = biological target: T1, Albumin (Homo sapiens, UniProt P02768); assay: Ability to bind to human serum albumin (HSA)
[2] = Tested for the dissociation constant of the compound; assay type: ADME
[3] = Partition coefficient (logP); assay type: physicochemical; conditions: octanol/water
[4] = species on record: Cavia porcellus; assay: Ability to bind to guinea pig atrial homogenate; conditions: Cardiac atrium
Outline: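 Guinea pig left and right atria were blotted 90 s, weighed, and homogenized (6%, g/v) in ice-cold 0.067 M Sørensen phosphate buffer, pH 7.4, for three 20-s bursts. Radiolabeled drug (3.3×10^-6 M) was incubated with 4% (g/v) homogenate for 90 min at room temperature under partial saturation. Total aliquot and supernatant after 145000g, 15 h, 25 °C were counted. Result given as log B/F.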

[5] = biological target: T1, Albumin; assay: Ability to bind to human serum albumin
Outline: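 Purified human serum albumin, 4% (g/v), with radiolabeled drug at 3.3×10^-6 M in 0.067 M Sørensen phosphate buffer pH 7.4 (partial saturation). Incubated 90 min at room temperature. Radioactivity counted in an aliquot before and after centrifugation at 145000g for 15 h at 25 °C. Binding expressed as log B/F.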

T1 sequence (P02768 whole entry): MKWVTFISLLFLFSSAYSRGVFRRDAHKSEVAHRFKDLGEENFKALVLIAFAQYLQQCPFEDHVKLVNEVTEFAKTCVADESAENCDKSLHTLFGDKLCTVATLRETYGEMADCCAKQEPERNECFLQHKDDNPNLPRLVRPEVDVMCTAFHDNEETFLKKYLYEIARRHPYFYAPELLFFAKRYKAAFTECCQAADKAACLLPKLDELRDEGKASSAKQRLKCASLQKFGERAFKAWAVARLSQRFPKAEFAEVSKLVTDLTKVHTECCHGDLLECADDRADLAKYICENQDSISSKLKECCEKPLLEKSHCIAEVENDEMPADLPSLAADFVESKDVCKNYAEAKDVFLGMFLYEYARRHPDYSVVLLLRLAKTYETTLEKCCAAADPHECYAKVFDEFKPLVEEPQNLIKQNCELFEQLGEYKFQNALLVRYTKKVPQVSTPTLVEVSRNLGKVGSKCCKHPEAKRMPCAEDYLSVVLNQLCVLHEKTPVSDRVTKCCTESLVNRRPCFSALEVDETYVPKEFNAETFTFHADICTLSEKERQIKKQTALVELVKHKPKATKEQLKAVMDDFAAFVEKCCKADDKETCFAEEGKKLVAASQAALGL

CCC1(c2ccccc2)C(=O)NC(=O)NC1=O [PHENOBARBITAL]
Log B/F [1]: 0.11
pKa [2]: 7.5
logP ([3]; read-out: logP): 1.43

C[C@@H]1C[C@H]2[C@@H]3CCC4=CC(=O)C=C[C@]4(C)[C@@]3(F)[C@@H](O)C[C@]2(C)[C@@]1(O)C(=O)CO [DEXAMETHASONE]
logP ([3]; read-out: logP): 1.74

OC[C@H]1O[C@@](CO)(O[C@H]2O[C@H](CO)[C@@H](O)[C@H](O)[C@H]2O)[C@@H](O)[C@@H]1O
Log B/F [4]: -4

COCCc1ccc(OCC(O)CNC(C)C)cc1 (configuration not stated) [METOPROLOL]
logP ([3]; read-out: logP): 2.34

C=CCc1ccccc1OCC(O)CNC(C)C (configuration not stated) [ALPRENOLOL]
logP ([3]; read-out: logP): 3.1
Log B/F [4]: -0.158

CCC(c1ccccc1)c1c(O)c2ccccc2oc1=O (configuration not stated) [PHENPROCOUMON]
Log B/F [1]: 2.128
pKa [2]: 5
logP ([3]; read-out: logP): 3.62

COc1ccc2c(c1)c(CC(=O)O)c(C)n2C(=O)c1ccc(Cl)cc1 [INDOMETHACIN]
logP ([3]; read-out: logP): 2

O=C(O)[C@H]1O[C@@H](O)[C@H](O)[C@@H](O)[C@@H]1O [GLUCURONATE]
Log B/F [1]: -2
pKa [2]: 3.2
logP ([3]; read-out: logP): -2.57
Log B/F [4]: -4

O=C1CCC(c2ccccc2)(C2CCN(Cc3ccccc3)CC2)C(=O)N1 (configuration not stated) [BENZETIMIDE]
Log B/F [5]: 0.087
logP ([3]; read-out: logP): 3.55
Log B/F [4]: -0.184

COc1ccc(CCN(C)CCCC(C#N)(c2ccc(OC)c(OC)c2)C(C)C)cc1OC (configuration not stated)
pKa [2]: 9.2
Log B/F [4]: 0.114

CCCNC(C)C(=O)Nc1c(C)csc1C(=O)OC (configuration not stated) [ARTICAINE]
Log B/F [1]: -0.281
pKa [2]: 7.8
logP [3]: 2.41
Log B/F [4]: -0.739

C[C@H]1O[C@@H](O[C@H]2[C@@H](O)C[C@H](O[C@H]3[C@@H](O)C[C@H](O[C@H]4CC[C@@]5(C)[C@H](CC[C@@H]6[C@@H]5CC[C@]5(C)[C@@H](C7=CC(=O)OC7)CC[C@]65O)C4)O[C@@H]3C)O[C@@H]2C)C[C@H](O)[C@@H]1O [DIGITOXIN]
Log B/F [1]: 3.222
logP ([3]; read-out: logP): 1.76
